hIAP block: blocks human intestinal alkaline phosphatase. purified IAP, CDP-Star luminescence, 30 min. hit rate 0.12% among 330,000. AID 2544. P09923. inhibition, % at 10 µM;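 active = inhibition reaching a set limit with compound at 10 µM in the primary screen, cut at about 35% in these data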;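 also: plate controls were DMSO wells with enzyme for no effect and no-enzyme buffer wells for full effect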
Target sequence (P09923 whole entry, looked up): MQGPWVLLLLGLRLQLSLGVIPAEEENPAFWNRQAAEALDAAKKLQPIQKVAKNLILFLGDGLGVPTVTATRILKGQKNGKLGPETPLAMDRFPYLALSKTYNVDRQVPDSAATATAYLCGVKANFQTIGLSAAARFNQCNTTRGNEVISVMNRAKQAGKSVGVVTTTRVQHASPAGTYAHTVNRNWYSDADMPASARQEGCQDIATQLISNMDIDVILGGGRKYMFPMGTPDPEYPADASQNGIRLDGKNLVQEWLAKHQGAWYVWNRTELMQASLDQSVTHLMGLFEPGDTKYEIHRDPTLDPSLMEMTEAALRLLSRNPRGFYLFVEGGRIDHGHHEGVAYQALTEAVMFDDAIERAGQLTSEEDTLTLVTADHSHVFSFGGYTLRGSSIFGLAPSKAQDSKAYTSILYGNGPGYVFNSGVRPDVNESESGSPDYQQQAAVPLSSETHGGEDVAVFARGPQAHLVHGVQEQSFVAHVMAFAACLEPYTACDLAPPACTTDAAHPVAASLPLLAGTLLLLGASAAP
bIAP inhibitor: intestinal alkaline phosphatase (bovine) inhibition; purified bovine IAP, CDP-star luminescence, 30 min; inhibition, % at 20 µM; 190,000 tested, under 10 active; AID 1019;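 active = over 50% inhibition of intestinal alkaline phosphatase at 20 µM in the single-dose screen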
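test system = bovine IAP enzyme | medium = DEA buffer 100 mM, pH 9.8, with MgCl2 1.0 mM, ZnCl2 0.02 mM | detection = luminescence | dosing = single compound dose of 20 µM, 2% DMSO final | incubation = 30 min reaction at room temperature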
bIAP act: intestinal alkaline phosphatase (bovine) activation | purified bovine IAP, CDP-star luminescence, 30 min; active compounds read high; fold of DMSO-control signal, blank-subtracted | activation factor at 20 µM | hit rate 0.17% among 200,000 | AID 1016;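 active = activation factor of 2 or more at 20 µM, a signal rise over negative controls twice the positive control's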
mIAP inh: mouse IAP inhibition | purified mouse IAP, CDP-Star luminescence, 30 min | inhibition, % at 10 µM | hit rate 0.2% among 330,000;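 active = inhibition of at least 40% at 10 µM in the primary screen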;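 also: plate controls were DMSO with enzyme for no effect and no enzyme wells for full effect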
hIAP activ: human IAP activation | purified human IAP, CDP-Star luminescence, 30 min; active compounds read high; 1 = vehicle-only enzyme, 0 = enzyme-free background | activation factor at 10 µM | hit rate 0.16% among 330,000;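 active = activation factor of the enzyme at least 2-fold when tested at 20 µM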
mIAP activ: mouse IAP activation. hit rate 0.24% among 330,000. muIAP, CDP-Star luminescence, 30 min; active compounds read high; 1 = vehicle-only enzyme signal, 0 = enzyme-free wells. activation factor at 10 µM;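 active = activation factor of at least 2 at 20 µM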
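Assay system: mouse IAP enzyme; reagent: chemiluminescent substrate CDP-Star; dosing: test compounds delivered from DMSO solution; schedule: 30 min at room temperature; measured by: luminescence from enzymatic CDP-Star hydrolysis; controls: DMSO-only wells and no-enzyme negative control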
hIAP act confirm: human IAP activation confirmation. activation (%Activity, negative = activation), % at 8.3 µM. shares compounds with hIAP activ. hit rate 10% among 880. purified IAP, CDP-Star luminescence, 30 min; active compounds read low. AID 434926;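 active = at least twofold enzyme activation in any of six single-dose repeats, which the averaged readout prints as negative percent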
* hit, by the source's call; . = no result shown. Sampled rows, rich in hits. Any-hit rate of the full collection: about 0.72%.

SMILES	hIAP block	bIAP inhibitor	bIAP act	mIAP inh	hIAP activ	mIAP activ	hIAP act confirm
CC(CCc1ccccc1)NC(=O)CN1CCN(c2ccc(O)cc2)CC1 (stereo not drawn)	15.1	-8.3	1.1	14.2	0.849	0.858	.
O=c1cc(-c2ccccc2)[nH]n1-c1nc2ccccc2[nH]1	-101.9	-63.5	1.6	9.4	2.02*	0.906	-58.4*
Cc1ccc(C)c(NCC(=O)NNC(=S)Nc2ccccc2)c1	-103.0	-16.0	1.2	15.8	2.03*	0.842	-38.7
CCc1ccc(CN2CCC(C(=O)Nc3cccc(-c4nnc(C)s4)c3)CC2)o1	-21.0	.	.	2.5	1.21	0.975	.
CCCOc1ccc(C(=O)NNC(=S)NC(=O)c2ccccc2[N+](=O)[O-])cc1	-113.6	.	.	16.0	2.14*	0.84	-22.9
COC(=O)c1ccc(/C=N/NC(=O)C2CC(=O)N(c3ccc(OC)cc3)C2)cc1 (stereo not drawn)	-25.1	.	.	-8.0	1.25	1.08	.
COc1ccc2nc3cc(Cl)ccc3c(Nc3cc(CN4CCCC4)c(O)c(CN4CCCC4)c3)c2n1	43.2*	.	.	11.6	0.568	0.884	-60.1*
Cc1[nH]c(=O)[nH]c(=O)c1S(=O)(=O)Nc1ccc(F)c([N+](=O)[O-])c1	-0.5	.	.	-0.9	1	1.01	.
COc1ccccc1C(=O)NC(=O)COC(=O)c1ccc(Br)o1	-12.8	.	.	4.0	1.13	0.96	.
Cc1cccc(SCc2noc(C(=O)NCC3CCCO3)c2C(=O)O)c1 (stereo not drawn)	35.1*	-2.2	1	4.3	0.649	0.957	-212.7*
Cc1[nH]c(=O)c(C#N)c(C)c1CCC(=O)Nc1cc(S(C)(=O)=O)ccc1Cl	-14.6	.	.	-9.7	1.15	1.1	.
Cc1c(C(=O)N/N=C/c2c(O)ccc3ccccc23)nnn1-c1nonc1N	-104.7	.	.	21.3	2.05*	0.787	-86.1*
CC(/C=N/NC(=O)Cn1cnc2ccccc21)=C\c1ccccc1	-5.7	12.3	0.9	8.3	1.06	0.917	.
O=C1Nc2ccc(Br)cc2C12NNc1ccccc1O2 (stereo not drawn)	-398.3	.	0.5	34.3	4.98*	0.657	35.0
Cc1ccccc1NC(=O)CSc1nnnn1C	-6.5	2.1	1	-8.4	1.06	1.08	.
CCOc1cccc(/C=N/NC(=O)c2cc(-c3cccn3C)n[nH]2)c1O	-162.4	-12.4	1.1	21.0	2.62*	0.79	22.5
O=C(/C=C/c1ccco1)NCc1ccc(F)cc1	4.1	-4.8	1	-0.1	0.959	1	.
CCc1cc(C(=O)OC)c(NC(=O)CSc2nccn2C)s1	-7.7	.	.	13.0	1.08	0.87	.
O=C(Cc1cccc2ccccc12)N/N=C/c1ccc(F)cc1	3.5	4.3	1	-2.7	0.965	1.03	.
Nc1ccc(S(=O)(=O)N2CCc3ccccc32)cc1	38.1*	.	.	-3.2	0.619	1.03	-25.7
COC(=O)c1ccc(N/C(C)=C/C(=O)c2ccc(C)o2)cc1	35.6*	2.2	1	11.5	0.644	0.885	-3.0
Cc1ccc(NC(=O)CCC(=O)NNC(=S)Nc2ccccc2)c(C)c1	-106.3	-54.1	1.5	-7.7	2.06*	1.08	-25.3
CN(Cc1ccccc1)C(=O)Nc1ccc(Cl)cc1	-101.9	.	.	-3.5	2.02*	1.03	-58.7*
COc1cc(/C=C/C(=O)NC(C)C2CC3CCC2C3)cc(OC)c1OC (stereo not drawn)	0.8	.	.	0.0	0.992	1	.
Cc1ccc(-c2cc(C(=O)N3CCc4ccccc4C3)[nH]n2)cc1C	-148.9	.	.	-44.1	2.49*	1.44	5.9
SMILES	hIAP block	bIAP inhibitor	bIAP act	mIAP inh	hIAP activ	mIAP activ	hIAP act confirm
COc1ccc(NC(=S)NC(=O)c2cncc(Br)c2)cc1	-21.7	.	.	2.3	1.22	0.977	.
O=C(NCc1ccccn1)C(=O)N/N=C/c1ccccc1O	-198.1	.	.	3.7	2.98*	0.963	2.6
Nc1cc(Nc2ccccc2)ccn1	37.9*	.	.	4.1	0.621	0.959	7.9
Cc1ccccc1N1C(=O)c2ccccc2C1O (stereo not drawn)	-9.2	.	.	-8.0	1.09	1.08	.
COc1cccc(/C=N/NC(=O)c2ccc(=O)[nH]n2)c1O	-143.6	.	.	11.0	2.44*	0.89	2.4
NCCNc1ccc(C(=O)N2c3ccccc3Sc3ccccc32)cc1[N+](=O)[O-]	-246.0	.	.	3.9	3.46*	0.961	-42.5
COc1cc(/C=C2\SC(=S)N(NC(=O)c3ccc(O)c(OC)c3)C2=O)ccc1O	45.7*	.	.	26.4	0.543	0.736	-49.6
CCCCCCCN1CCC(=O)N([C@H](CO)c2ccccc2)CC1	-0.4	.	.	-3.6	1	1.04	.
C[C@@H]1CN([C@@H](C)CO)C(=O)Cc2cc(NC(=O)Nc3ccc(C(F)(F)F)cc3)ccc2O[C@@H]1CN(C)S(=O)(=O)c1ccc(Cl)cc1	-16.6	.	.	-41.2	1.17	1.41	.
NS(=O)(=O)c1ccc(CCNC(=O)COC(=O)CC(c2ccccc2)c2ccccc2)cc1	-12.8	11.6	0.9	1.5	1.13	0.985	.
CN1CCc2c1nc1ccccc1c2N (tested in a mixture with another compound)	38.5*	.	.	-1.2	0.615	1.01	0.8
Cn1nnnc1Sc1ncnc2scc(-c3cc4ccccc4o3)c12	-6.2	.	.	9.0	1.06	0.91	.
Cc1cccc(C(=O)c2cn[nH]c2-c2ccc(C)cc2O)c1	-7.2	.	.	-7.9	1.07	1.08	.
COc1ccc(CC(=O)NNS(=O)(=O)c2ccc([N+](=O)[O-])cc2)cc1OC	-6.3	.	.	-3.0	1.06	1.03	.
CCOc1ccc(NC(=O)NC(C)c2ccc3c(c2)OCO3)cc1 (stereo not drawn)	-8.4	.	.	-21.2	1.08	1.21	.
Cc1ccc(-n2ncc3c(NNC(=O)Cc4ccccc4)ncnc32)cc1	-120.6	-7.3	1.1	-6.8	2.21*	1.07	9.9
O=C(NCc1ccc(F)cc1)C1CCN(S(=O)(=O)c2ccc3c(c2)OCCCO3)CC1	-0.1	28.9	0.7	-13.9	1	1.14	.
C[C@H](CO)N1C[C@H](C)[C@@H](CN(C)S(C)(=O)=O)Oc2ccc(NC(=O)Nc3ccc4c(c3)OCO4)cc2C1=O	4.4	.	.	-29.8	0.956	1.3	.
CCN1CCN(c2oc(-c3ccccc3C)nc2S(=O)(=O)c2ccccc2)CC1	-15.9	.	.	-0.2	1.16	1	.
COc1cc(/C=C2\SC(=S)N(NC(=O)c3ccncc3)C2=O)ccc1O	35.2*	.	.	36.7	0.648	0.633	-2.7
CC(Cc1cccs1)NC(=O)Nc1ccccc1 (stereo not drawn)	0.2	25.7	0.7	-11.3	0.998	1.11	.
COC(=O)c1ccc(CNC(=O)C(C)N=C2NS(=O)(=O)c3ccccc32)cc1 (stereo not drawn)	-4.7	.	.	3.8	1.05	0.962	.
C#CCOCCOCCOCCNc1nc(N2CCN(C(=O)[C@H]([C@@H](C)CC)n3cc([C@@H](N)Cc4ccc(O)cc4)nn3)CC2)nc(N2CCN(C(=O)[C@H](Cc3cc4ccccc4[nH]3)n3cc([C@@H](N)C(C)CC)nn3)CC2)n1 (stereo partly drawn)	20.1	-59.0	1.6	-39.0	0.799	1.39	.
Cc1ccc(-c2cc(C(=O)N/N=C/c3ccccc3O)n[nH]2)o1	-214.1	.	.	15.6	3.14*	0.844	39.3
Cc1ccc(NC(=O)C(C)NC(=O)OCc2ccccc2)cc1C (stereo not drawn)	-0.8	.	.	-10.9	1.01	1.11	.

Screening results as filed in PubChem.
